Test results: ChEMBL document CHEMBL4020726, “Discovery of 2-((4,6-dimethylpyrimidin-2-yl)thio)-N-phenylacetamide derivatives as new potent and selective human sirtuin 2 inhibitors” (Eur J Med Chem, 2017)
Activity calls are given as the source filed them. The calls are words filed in the database; no cut-off is given here.

What was measured:
[1] = biological target: T1, NAD-dependent protein deacetylase sirtuin-2 (Homo sapiens) (UniProt Q8IXJ6); assay: Inhibition of human SIRT2 at 50 uM
T1 sequence (whole entry): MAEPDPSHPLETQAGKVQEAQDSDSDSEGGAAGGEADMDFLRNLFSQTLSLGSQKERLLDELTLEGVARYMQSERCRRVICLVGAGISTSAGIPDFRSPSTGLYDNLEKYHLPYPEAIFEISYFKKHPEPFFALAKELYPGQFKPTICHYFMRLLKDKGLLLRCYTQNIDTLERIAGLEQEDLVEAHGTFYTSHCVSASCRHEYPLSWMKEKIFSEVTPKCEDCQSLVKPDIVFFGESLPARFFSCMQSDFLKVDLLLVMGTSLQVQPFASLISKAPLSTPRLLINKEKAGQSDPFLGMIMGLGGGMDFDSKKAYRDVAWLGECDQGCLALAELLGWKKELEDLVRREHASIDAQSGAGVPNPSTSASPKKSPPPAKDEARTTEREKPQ

[2] = biological target: T1, NAD-dependent protein deacetylase sirtuin-2 (Homo sapiens); assay: Inhibition of human SIRT2 at 5 uM
[3] = biological target: T2, NAD-dependent protein deacetylase sirtuin-3, mitochondrial (Homo sapiens, UniProt Q9NTG7); assay: Inhibition of SIRT3 (unknown origin)
T2 sequence (Q9NTG7 whole entry): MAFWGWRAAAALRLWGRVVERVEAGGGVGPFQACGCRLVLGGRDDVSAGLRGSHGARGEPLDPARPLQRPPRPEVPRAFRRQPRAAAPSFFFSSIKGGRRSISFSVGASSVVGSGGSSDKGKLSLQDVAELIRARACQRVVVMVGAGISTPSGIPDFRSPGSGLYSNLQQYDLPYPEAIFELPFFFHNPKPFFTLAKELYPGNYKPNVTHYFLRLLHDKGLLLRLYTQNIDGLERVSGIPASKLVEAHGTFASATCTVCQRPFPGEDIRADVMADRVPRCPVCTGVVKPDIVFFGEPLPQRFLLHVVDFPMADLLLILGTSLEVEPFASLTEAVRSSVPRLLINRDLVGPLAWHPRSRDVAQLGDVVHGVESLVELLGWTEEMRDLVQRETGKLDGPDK

MCF7 [4] = assay: Growth inhibition of human MCF7 cells at 50 uM after 120 hrs by MTT assay; assay type: functional
How it was run: (§1)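 MCF-7 cells were kept in high-glucose DMEM with 10% FBS and penicillin/streptomycin, split at 80–90% confluency and used within 10 passages. They were seeded at 3000 cells/well, grown 24 h, then exposed for 120 h at 37°C, 5% CO2 (final DMSO 1% v/v). MTT formazan was dissolved in acidified 20% SDS and read at 570 nm. Triplicates; experiments repeated at least twice.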

[5] = Growth inhibition of human HL7702 cells at 100 uM after 120 hrs by MTT assay; assay type: cell-based; conditions: HL7702 (L02) cells, read-out: GI
MCF7 [6] = assay: Growth inhibition of human MCF7 cells after 120 hrs by MTT assay; assay type: functional, cell-based; how it was run: as §1
[7] = biological target: T3, NAD-dependent protein deacetylase sirtuin-1 (Homo sapiens, UniProt Q96EB6); assay: Inhibition of SIRT1 (unknown origin)
T3 sequence (Q96EB6 whole entry): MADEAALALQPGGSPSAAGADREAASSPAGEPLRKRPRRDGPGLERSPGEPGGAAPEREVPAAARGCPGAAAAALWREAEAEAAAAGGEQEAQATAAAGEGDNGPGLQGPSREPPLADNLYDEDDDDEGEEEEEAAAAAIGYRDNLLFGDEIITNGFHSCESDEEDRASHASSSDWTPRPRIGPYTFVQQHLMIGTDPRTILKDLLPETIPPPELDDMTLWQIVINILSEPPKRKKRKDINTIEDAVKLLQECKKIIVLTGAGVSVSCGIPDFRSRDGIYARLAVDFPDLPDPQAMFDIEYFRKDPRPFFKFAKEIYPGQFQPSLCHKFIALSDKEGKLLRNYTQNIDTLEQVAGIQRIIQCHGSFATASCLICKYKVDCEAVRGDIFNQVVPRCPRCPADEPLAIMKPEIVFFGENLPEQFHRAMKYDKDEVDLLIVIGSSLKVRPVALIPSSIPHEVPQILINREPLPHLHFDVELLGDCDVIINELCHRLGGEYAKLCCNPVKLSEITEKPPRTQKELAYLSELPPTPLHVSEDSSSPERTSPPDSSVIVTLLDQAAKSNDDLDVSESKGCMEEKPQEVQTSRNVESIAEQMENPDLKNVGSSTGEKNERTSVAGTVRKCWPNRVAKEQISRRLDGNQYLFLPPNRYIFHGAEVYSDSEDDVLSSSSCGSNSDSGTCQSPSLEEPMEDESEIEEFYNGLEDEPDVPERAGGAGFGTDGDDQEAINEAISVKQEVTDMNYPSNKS

| inhibition [1] [%] | inhibition [2] [%] | SMILES | further results |
| --- | --- | --- | --- |
| 95 | 64 | Cc1cc(C)nc(SCC(=O)Nc2cccc(NCc3ccccc3)c2)n1 |  |
| 84 | 59 | Cc1cc(C)nc(SCC(=O)Nc2cccc(COc3ccc4ccccc4c3)c2)n1 |  |
| 24 | 1 | Cc1cc(C)nc(SCC(=O)Nc2ccc(COc3ccccc3)cc2)n1 | growth inhibition (GI) (MCF7 [4]): inactive; inhibition at 120 h, 100 µM [5]: 6% |
| 95 | 67 | Cc1cc(C)nc(SCC(=O)Nc2cccc(COc3ccc(NS(=O)(=O)C4CC4)cc3)c2)n1 |  |
| 62 | 40 | Cc1cc(C)nc(SCC(=O)Nc2ccc(OCc3ccccc3)cc2)n1 |  |
| 96 | 71 | Cc1cc(C)nc(SCC(=O)Nc2cccc(COc3ccccc3)c2)n1 |  |
| 74 | 70 | Cc1cc(C)nc(SCC(=O)Nc2ccc(Cc3ccccc3)cc2)n1 |  |
| 91 | 57 | Cc1cc(C)nc(SCC(=O)Nc2cccc(COc3ccc4[nH]ncc4c3)c2)n1 |  |
| 70 | 15 | Cc1cc(C)nc(SCC(=O)Nc2ccc(NCc3cccs3)cc2)n1 |  |
| 55 | 9 | Cc1cc(C)nc(SCC(=O)Nc2ccc(NCc3ccccc3)cc2)n1 |  |
| 78 | 42 | Cc1cc(C)nc(SCC(=O)Nc2ccc(Oc3ccccc3)cc2)n1 |  |
| 79 | 42 | Cc1cc(C)nc(SCC(=O)Nc2cccc(COc3cccc4ccccc34)c2)n1 |  |
| 96 | 73 | Cc1cc(C)nc(SCC(=O)Nc2cccc(Cc3ccccc3)c2)n1 |  |

The remaining lines, values behind:

| SMILES | inhibition [1] [%] | inhibition [2] [%] | further results |
| --- | --- | --- | --- |
| O=C(Nc1ccccc1-c1cn2c(CN3CCNCC3)csc2n1)c1cnc2ccccc2n1 |  |  | IC50 [3]: 0.85 µM |
| Cc1cc(C)nc(SCC(=O)Nc2ccc(CNc3ccccc3)cc2)n1 | 72 | 20 |  |
| Cc1cc(C)nc(SCC(=O)Nc2ccc(NCc3ccco3)cc2)n1 | 58 | 17 |  |
| Cc1cc(C)nc(SCC(=O)Nc2cccc(COc3ccc(NS(=O)(=O)c4ccccc4)cc3)c2)n1 | 87 | 73 |  |
| Cc1ccc(C(=O)Nc2ccc(S(=O)(=O)O)c3cc(S(=O)(=O)O)cc(S(=O)(=O)O)c23)cc1NC(=O)c1cccc(NC(=O)Nc2cccc(C(=O)Nc3cc(C(=O)Nc4ccc(S(=O)(=O)O)c5cc(S(=O)(=O)O)cc(S(=O)(=O)O)c45)ccc3C)c2)c1 | 73 | 31 |  |
| Cc1cc(C)nc(SCC(=O)Nc2cccc(C(=O)c3ccccc3)c2)n1 | 89 | 40 |  |
| Cc1cc(C)nc(SCC(=O)Nc2cccc(NCc3cccs3)c2)n1 | 93 | 60 |  |
| Cc1cc(C)nc(S(=O)(=O)CC(=O)Nc2ccc(Oc3ccccc3)cc2)n1 | 21 | -2 |  |
| Cc1cc(C)nc(SCC(=O)Nc2cccc(Nc3ccccc3)c2)n1 | 95 | 61 |  |
| Cc1cc(C)nc(SCC(=O)Nc2cccc(C(O)c3ccccc3)c2)n1 (centres undefined) | 78 | 18 |  |
| Cc1cc(C)nc(SCC(=O)Nc2cccc(COc3cccc4cccnc34)c2)n1 | 73 | 41 |  |
| Cc1cc(C)nc(SCC(=O)Nc2ccc(C(=O)c3ccccc3)cc2)n1 | 74 | 22 |  |
| CC(=O)Nc1cccc(OCc2cccc(NC(=O)CSc3nc(C)cc(C)n3)c2)c1 | 99 | 68 |  |
| Cc1cc(C)nc(SCC(=O)Nc2ccc(C(O)c3ccccc3)cc2)n1 (centres undefined) | 75 | 26 |  |
| CC(=O)Nc1ccc(OCc2cccc(NC(=O)CSc3nc(C)cc(C)n3)c2)cc1 | 92 | 62 |  |
| Cc1cc(C)nc([S+]([O-])CC(=O)Nc2ccc(Oc3ccccc3)cc2)n1 (centres undefined) | 79 | 34 |  |
| Cc1cc(C)nc(SCC(=O)Nc2ccc(NCc3ccncc3)cc2)n1 | 43 | 10 |  |
| Cc1cc(C)nc(SCC(=O)Nc2cccc(OCc3ccccc3)c2)n1 | 92 | 59 |  |
| Cc1cc(C)nc(SCC(=O)Nc2cccc(CNc3ccccc3)c2)n1 | 90 | 49 |  |
| Cc1cc(C)nc(SCC(=O)Nc2cccc(Oc3ccccc3)c2)n1 | 92 | 49 |  |
| Cc1cc(C)nc(SCC(=O)Nc2ccc(Nc3ccccc3)cc2)n1 | 72 | 19 |  |
| Cc1cc(C)nc(SCC(=O)Nc2cccc(COc3ccc(NC(=O)c4cccs4)cc3)c2)n1 |  |  | inhibition of growth at 50 µM (MCF7 [4]; MCF7, 120 h, read-out: GI): > 50%; growth inhibition (GI) (MCF7 [6]): Dose-dependent effect; inhibition at 120 h, 100 µM [5]: 3%; IC50 [7]: > 300 µM; IC50 [3]: > 300 µM |
